Data published in ChEMBL document CHEMBL1932966, “Pyrrolo- and pyrazolo-[3,4-e][1,2,4]triazolo[1,5-c]pyrimidines as adenosine receptor antagonists” (Bioorg Med Chem, 2012).

Tests used:
[1] = biological target: T1, Adenosine receptor A1 (Homo sapiens) (UniProt P30542); assay: Displacement of [3H]-DPCPX from human adenosine A1 receptor expressed in CHO cells at 1 uM after 120 mins by liquid scintillation counting; assay type: cell-based
T1 sequence (whole entry): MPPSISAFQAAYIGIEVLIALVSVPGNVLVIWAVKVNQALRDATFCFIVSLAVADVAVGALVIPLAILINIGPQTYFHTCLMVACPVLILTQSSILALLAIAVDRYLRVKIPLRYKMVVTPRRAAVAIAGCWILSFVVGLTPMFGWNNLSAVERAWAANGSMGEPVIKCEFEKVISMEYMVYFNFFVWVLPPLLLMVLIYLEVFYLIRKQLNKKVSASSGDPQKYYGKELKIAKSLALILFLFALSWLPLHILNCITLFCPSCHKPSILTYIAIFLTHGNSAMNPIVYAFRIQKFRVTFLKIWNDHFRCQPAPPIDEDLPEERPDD
Method in brief: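 Percent inhibition at a single concentration of 1 nM [3H]DPCPX binding to hA1-CHO membranes in 50 mM Tris HCl, pH 7.4. Membranes were pretreated with 2 IU/mL adenosine deaminase for 30 min at 37 °C. Incubation was 120 min at 25 °C, and bound label was separated by GF/B glass-fibre filtration.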

Adenosine receptor A2a [2] = biological target: T2, Adenosine receptor A2a (Homo sapiens, UniProt P29274); assay: Displacement of [3H]-ZM 241385 from human adenosine A2A receptor expressed in CHO cells at 1 uM after 60 mins by liquid scintillation counting; assay type: cell-based
T2 sequence (P29274 whole entry): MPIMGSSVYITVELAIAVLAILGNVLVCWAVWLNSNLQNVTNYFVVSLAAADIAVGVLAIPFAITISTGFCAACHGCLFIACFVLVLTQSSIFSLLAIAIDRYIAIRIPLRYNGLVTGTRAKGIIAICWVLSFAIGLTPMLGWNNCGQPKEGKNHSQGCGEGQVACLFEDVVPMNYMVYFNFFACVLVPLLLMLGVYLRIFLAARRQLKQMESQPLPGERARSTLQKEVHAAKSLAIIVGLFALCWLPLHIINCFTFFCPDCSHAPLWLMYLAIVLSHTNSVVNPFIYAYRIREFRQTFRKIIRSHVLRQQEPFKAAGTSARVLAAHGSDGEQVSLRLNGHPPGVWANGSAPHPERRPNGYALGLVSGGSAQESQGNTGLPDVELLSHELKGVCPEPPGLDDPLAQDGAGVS

Adenosine receptor A1 = biological target: T3, Adenosine receptor A1 (Homo sapiens, UniProt P30542); assay: Displacement of [3H]-DPCPX from human adenosine A1 receptor expressed in CHO cells after 120 mins by liquid scintillation counting; assay type: cell-based
T3 sequence (P30542 whole entry): T1 sequence (whole entry)

[3] = biological target: Adenosine receptor A2B (Homo sapiens) (UniProt P29275); conditions: CHO, at 1 µM
Adenosine receptor A3 [4] = biological target: T4, Adenosine receptor A3 (Homo sapiens, UniProt P0DMS8); assay: Displacement of [3H]-MRE-3008-F20 from human adenosine A3 receptor expressed in CHO cells after 120 mins by liquid scintillation counting; assay type: cell-based
T4 sequence (P0DMS8 whole entry): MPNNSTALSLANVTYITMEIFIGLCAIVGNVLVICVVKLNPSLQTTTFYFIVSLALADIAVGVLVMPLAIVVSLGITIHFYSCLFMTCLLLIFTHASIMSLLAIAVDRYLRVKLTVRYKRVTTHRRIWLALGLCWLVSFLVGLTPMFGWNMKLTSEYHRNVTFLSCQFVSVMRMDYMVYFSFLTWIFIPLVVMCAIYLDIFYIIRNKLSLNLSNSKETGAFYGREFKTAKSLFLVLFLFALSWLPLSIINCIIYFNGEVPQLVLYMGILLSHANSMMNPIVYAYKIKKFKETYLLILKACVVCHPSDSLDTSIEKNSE

Adenosine receptor A2b = biological target: T5, Adenosine receptor A2b (Homo sapiens, UniProt P29275); assay type: functional, cell-based, CHO
T5 sequence (P29275 whole entry): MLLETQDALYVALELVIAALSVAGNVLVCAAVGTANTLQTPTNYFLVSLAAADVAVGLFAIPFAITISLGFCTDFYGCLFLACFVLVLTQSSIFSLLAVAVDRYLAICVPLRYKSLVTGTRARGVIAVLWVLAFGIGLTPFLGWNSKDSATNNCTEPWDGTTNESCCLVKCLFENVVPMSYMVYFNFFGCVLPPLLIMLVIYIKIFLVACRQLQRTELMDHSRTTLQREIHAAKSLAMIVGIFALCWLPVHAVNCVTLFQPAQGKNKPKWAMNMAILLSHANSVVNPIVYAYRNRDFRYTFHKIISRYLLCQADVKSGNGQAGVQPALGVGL

[5] = biological target: T6, Adenosine receptor A3 (Homo sapiens) (UniProt P0DMS8); assay: Displacement of [3H]-MRE-3008-F20 from human adenosine A3 receptor expressed in CHO cells at 1 uM after 120 mins by liquid scintillation counting; assay type: cell-based
T6 sequence (whole entry): T4 sequence (P0DMS8 whole entry)
Method in brief: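 Membranes from hA3-CHO cells in 50 mM Tris HCl, 10 mM MgCl2, 1 mM EDTA, pH 7.4, pretreated with adenosine deaminase (2 IU/mL, 30 min, 37 °C). Incubation 120 min at 4 °C. Non-specific binding with unlabelled MRE3008F20. GF/B filtration.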

Adenosine receptor A2a [6] = biological target: T2, Adenosine receptor A2a; assay: Displacement of [3H]-ZM 241385 from human adenosine A2A receptor expressed in CHO cells after 60 mins by liquid scintillation counting; assay type: cell-based
Adenosine receptor A3 [7] = biological target: T4, Adenosine receptor A3; assay: Antagonist activity at human adenosine A3 receptor expressed in forskolin-stimulated CHO cells assessed as inhibition of Cl-IB-MECA-induced cAMP production by competition protein binding assay; assay type: functional, cell-based
Method in brief: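 CHO cells stably expressing human A3 receptor were harvested with dilute trypsin and preincubated for 10 min at 37 °C in pH 7.4 buffer with 2 IU/mL adenosine deaminase and the phosphodiesterase inhibitor Ro 20-1724. Antagonism of 100 nM Cl-IB-MECA was run with forskolin present. The reaction was stopped with cold 6% TCA and extracted with ether. cAMP was read against [3H]cAMP and bovine adrenal binding protein. IC50 came from sigmoid fitting.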

Row | Compound | inhibition [1] [%] | inhibition (Adenosine receptor A2a [2]) [%] | Ki (Adenosine receptor A1) [nM] | inhibition [3] [%] | Ki (Adenosine receptor A3 [4]) [nM] | IC50 (Adenosine receptor A2b) [nM] | inhibition [5] [%] | Ki (Adenosine receptor A2a [6]) [nM] | IC50 (Adenosine receptor A3 [7]) [nM]
1 | CN1CCN(c2nc3cnn(C)c3c3nc(-c4ccco4)nn23)CC1 | 5 | 2 | > 1000 | 2 | > 1000 | > 1000 | 1 | > 1000 | –
2 | CCCn1ncc2nc(N)n3nc(-c4ccco4)nc3c21 | – | – | 14 | – | 83 | 40 | – | 12 | 500
3 | Cn1ncc2nc(N)n3nc(-c4ccco4)nc3c21 | – | – | 10 | – | 749 | 31 | – | 3.6 | –
4 | COc1ccc(NC(=O)Nc2nc3cn(C)cc3c3nc(-c4ccco4)nn23)cc1 | – | – | 800 | – | 15 | 838 | – | 500 | 75
5 | Cn1cc2nc(N)n3nc(-c4ccco4)nc3c2n1 | – | – | 30 | – | 125 | 33 | – | 8.1 | –
6 | COc1ccc(NC(=O)Nc2nc3cn(CCc4ccccc4)cc3c3nc(-c4ccco4)nn23)cc1 | – | – | 178 | – | 12 | 740 | – | 148 | –
7 | Cn1ncc2nc(NC3CCCCC3)n3nc(-c4ccco4)nc3c21 | – | – | 12 | – | 507 | 915 | – | 119 | –
8 | CCCn1ncc2nc(NC(=O)Nc3ccc(OC)cc3)n3nc(-c4ccco4)nc3c21 | – | – | 61 | – | 161 | 32 | – | 20 | –
9 | Nc1nc2cn(CCc3ccccc3)nc2c2nc(-c3ccco3)nn12 | – | – | 4.9 | – | 315 | 27 | – | 9.2 | –
10 | Nc1nc2cn(CCc3ccccc3)cc2c2nc(-c3ccco3)nn12 | – | – | 4.3 | – | 124 | 46 | – | 3.9 | –
11 | Cn1ncc2nc(N3CCN(c4ccccc4)CC3)n3nc(-c4ccco4)nc3c21 | 8 | 9 | > 1000 | 5 | > 1000 | > 1000 | 1 | > 1000 | –
12 | COc1ccc(NC(=O)Nc2nc3cn(CCc4ccccc4)nc3c3nc(-c4ccco4)nn23)cc1 | – | – | 753 | – | 314 | 548 | – | 672 | –
13 | Nc1nc2cnn(CCCc3ccccc3)c2c2nc(-c3ccco3)nn12 | – | – | 85 | – | 802 | 595 | – | 122 | –
14 | COc1ccc(NC(=O)Nc2nc3cn(CCCc4ccccc4)nc3c3nc(-c4ccco4)nn23)cc1 | 35 | 31 | > 1000 | 31 | 815 | > 1000 | – | > 1000 | –
15 | COc1ccc(NC(=O)Nc2nc3cnn(CCCc4ccccc4)c3c3nc(-c4ccco4)nn23)cc1 | 38 | 32 | > 1000 | 32 | > 1000 | > 1000 | 25 | > 1000 | –
16 | Nc1nc2cn(CCCc3ccccc3)cc2c2nc(-c3ccco3)nn12 | – | – | 18 | – | 241 | 251 | – | 50 | –
17 | COc1ccc(NC(=O)Nc2nc3cnn(C)c3c3nc(-c4ccco4)nn23)cc1 | – | – | 129 | – | 61 | 122 | – | 68 | –
18 | Nc1nc2cnn(CCc3ccccc3)c2c2nc(-c3ccco3)nn12 | – | – | 33 | – | 603 | 319 | – | 42 | –
19 | COc1ccc(NC(=O)Nc2nc3cn(C)nc3c3nc(-c4ccco4)nn23)cc1 | – | – | 923 | – | 110 | 580 | – | 222 | –
20 | Nc1nc2c(cnn2CCc2ccccc2)c2nc(-c3ccco3)nn12 [SCH-58261] | – | – | – | – | > 10000 | – | – | – | –
21 | Cn1cc2nc(NC(=O)Nc3ccncc3)n3nc(-c4ccco4)nc3c2c1 | – | 13 | 355 | 8 | 111 | > 1000 | – | > 1000 | –
22 | Nc1nc2cn(CCCc3ccccc3)nc2c2nc(-c3ccco3)nn12 | – | – | 7.1 | – | 526 | 32 | – | 11 | –
23 | CCCn1cc2nc(N)n3nc(-c4ccco4)nc3c2c1 | – | – | 35 | – | 55 | 90 | – | 30 | –
24 | Cn1cc2nc(N)n3nc(-c4ccco4)nc3c2c1 | – | – | 100 | – | 50 | 42 | – | 20 | –
25 | COc1ccc(NC(=O)Nc2nc3cnn(CCc4ccccc4)c3c3nc(-c4ccco4)nn23)cc1 | – | – | 524 | – | 208 | 772 | – | 626 | –
26 | COc1ccc(NC(=O)Nc2nc3cn(CCCc4ccccc4)cc3c3nc(-c4ccco4)nn23)cc1 | – | – | 210 | 12 | 13 | > 1000 | – | 130 | –
27 | Cn1ncc2nc(N3CCOCC3)n3nc(-c4ccco4)nc3c21 | 6 | 4 | > 1000 | 4 | > 1000 | > 1000 | 1 | > 1000 | –
28 | CCCn1cc2nc(N)n3nc(-c4ccco4)nc3c2n1 | – | – | 22 | – | 432 | 45 | – | 17 | –
